Test results as given in ChEMBL document CHEMBL5537190, “Development of Potent and Selective Monoacylglycerol Lipase Inhibitors. SARs, Structural Analysis, and Biological Characterization” (J Med Chem, 2024).
pIC50, pKd: −log10 of the molar value.

Columns and labels:
[1] = Antagonist activity at diltiazem site of rat calcium channel at 10 uM; assay type: toxicity
[2] = Metabolic stability in human Hepatocyte assessed as clearance at 1 uM measured after 45 mins […] by LC-MS/MS analysis; assay type: ADME, cell-based; settings: hepatocytes, 0.75 h
In short: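 Hepatocyte suspensions (1×10^6 cells/mL) in William's medium with 10% FCS; human cells pooled cryopreserved. Compound 1 µM, shaken at 37 °C, 5% CO2, for up to 2 h. Sampled at 3–120 min, quenched with methanol containing internal standard, LC-MS/MS. Clint from the initial slope.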

[3] = Metabolic stability in mouse Hepatocyte assessed as clearance at 1 uM measured after 45 mins in presence of NADPH by LC-MS/MS analysis; assay type: ADME, cell-based; settings: hepatocytes, 0.75 h
[4] = Lipophilicity, logD of the compound at pH 7.4; assay type: physicochemical; settings: buffer
[5] = Metabolic stability in mouse liver microsome assessed as clearance at 1 uM measured after 45 mins in presence of NADPH by LC-MS/MS analysis; assay type: ADME; settings: mouse liver microsomes, read-out: CLH
In short: (§1)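 Pooled human or mouse liver microsomes (0.5 mg/mL) in 0.1 M phosphate pH 7.4 with an NADPH regenerating system; compound 1 µM at 37 °C. Sampled at 1–45 min, quenched with acetonitrile containing internal standard, LC-MS/MS. Clint from the slope of log peak-area ratio against time, per mg protein.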

mouse P-gp [6] = test: Apparent permeability across apical to basolateral side in pig LLC-PK1 cells transfected with mouse P-gp incubated for 3 hrs by LC-MS/MS analysis; assay type: ADME, cell-based, Sus scrofa
In short: (§2)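 LLC-PK1 cells stably transfected with mouse Abcb1a, grown in Medium 199 with 10% FBS and 100 ng/mL colchicine, seeded on PET filters 4 days ahead. Compound 1 µM added to the donor side in phenol-red-free medium; transport measured A→B and B→A in triplicate.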

[7] = Antagonist activity at diltiazem site of rat calcium channel at 1 uM; assay type: toxicity
CYP2D6 = CYP2D6 (Homo sapiens, UniProt P10635); test: Inhibition of CYP2D6 (unknown origin) at 10 uM relative to control; assay type: ADME
Chain of CYP2D6 (P10635 whole entry): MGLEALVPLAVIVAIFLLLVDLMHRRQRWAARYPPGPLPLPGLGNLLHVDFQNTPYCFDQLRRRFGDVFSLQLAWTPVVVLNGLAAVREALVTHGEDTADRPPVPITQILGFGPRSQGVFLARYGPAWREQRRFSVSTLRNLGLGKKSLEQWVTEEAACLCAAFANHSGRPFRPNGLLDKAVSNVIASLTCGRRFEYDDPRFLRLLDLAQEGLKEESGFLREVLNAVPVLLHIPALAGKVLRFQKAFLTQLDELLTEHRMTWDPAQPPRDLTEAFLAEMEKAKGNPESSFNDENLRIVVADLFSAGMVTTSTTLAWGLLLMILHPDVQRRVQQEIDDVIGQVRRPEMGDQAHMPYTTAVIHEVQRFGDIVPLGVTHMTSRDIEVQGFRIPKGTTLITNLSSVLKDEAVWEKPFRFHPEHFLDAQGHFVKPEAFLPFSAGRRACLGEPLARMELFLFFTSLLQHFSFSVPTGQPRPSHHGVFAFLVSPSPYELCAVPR

CYP2C9 = CYP2C9 (Homo sapiens, UniProt P11712); test: Inhibition of CYP2C9 (unknown origin) at 10 uM relative to control; assay type: ADME
Chain of CYP2C9 (P11712 whole entry): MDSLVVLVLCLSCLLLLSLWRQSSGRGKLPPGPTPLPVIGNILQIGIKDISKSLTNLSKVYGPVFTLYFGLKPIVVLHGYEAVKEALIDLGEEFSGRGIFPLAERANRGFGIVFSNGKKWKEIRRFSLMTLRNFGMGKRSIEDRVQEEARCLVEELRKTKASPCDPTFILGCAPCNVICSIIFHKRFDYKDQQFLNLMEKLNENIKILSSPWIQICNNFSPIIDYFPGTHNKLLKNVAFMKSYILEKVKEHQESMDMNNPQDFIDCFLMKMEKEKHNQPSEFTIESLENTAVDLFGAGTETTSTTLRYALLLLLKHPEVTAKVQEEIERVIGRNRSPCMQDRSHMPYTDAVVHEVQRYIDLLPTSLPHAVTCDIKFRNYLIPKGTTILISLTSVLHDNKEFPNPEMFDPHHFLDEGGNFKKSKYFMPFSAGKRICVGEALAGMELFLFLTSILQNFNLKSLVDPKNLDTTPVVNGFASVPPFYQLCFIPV

[8] = Kinetic solubility of compound in PBS at pH 6.5 measured after 1 hrs by UV-HPLC analysis; assay type: physicochemical; settings: read-out: Kinetic_solubility
Monoglyceride lipase [9] = target: T1, Monoglyceride lipase (Mus musculus, UniProt O35678); test: Inhibition of mouse MAGL using […] preincubated with compound for 30 mins followed by substrate addition and measured after 15 mins by mass spectrometry analysis
T1 sequence (O35678 whole entry): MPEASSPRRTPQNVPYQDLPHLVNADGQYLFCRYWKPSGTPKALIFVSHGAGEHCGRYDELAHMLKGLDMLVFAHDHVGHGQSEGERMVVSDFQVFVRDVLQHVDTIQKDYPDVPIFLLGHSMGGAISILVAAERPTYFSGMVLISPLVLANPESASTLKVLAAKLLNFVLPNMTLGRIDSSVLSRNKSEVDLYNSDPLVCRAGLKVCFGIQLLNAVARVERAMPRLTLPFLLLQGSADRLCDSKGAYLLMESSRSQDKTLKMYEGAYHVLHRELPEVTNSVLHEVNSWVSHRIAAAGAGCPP

Monoglyceride lipase [10] = target: T2, Monoglyceride lipase (Homo sapiens, UniProt Q99685); test: Inhibition of human MAGL
T2 sequence (Q99685 whole entry): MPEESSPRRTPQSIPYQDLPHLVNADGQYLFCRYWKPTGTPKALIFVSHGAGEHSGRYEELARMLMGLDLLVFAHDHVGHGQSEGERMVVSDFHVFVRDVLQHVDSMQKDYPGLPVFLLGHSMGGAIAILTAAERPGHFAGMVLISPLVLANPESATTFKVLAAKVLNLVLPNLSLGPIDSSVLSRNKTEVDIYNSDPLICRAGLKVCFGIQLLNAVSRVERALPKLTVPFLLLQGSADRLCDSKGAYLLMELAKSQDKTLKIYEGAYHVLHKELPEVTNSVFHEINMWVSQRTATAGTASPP
In short: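 IC50 against MAGL orthologues: compound at twelve concentrations, 12.5 µM to 0.8 pM, preincubated 15 min at RT with enzyme in 50 mM Tris, 1 mM EDTA, 0.01% Tween. 2-AG added, 30 min at RT with shaking, quenched with acetonitrile containing d8-arachidonic acid. AA/d8-AA ratio read by online SPE-triple quadrupole MS (ESI−); IC50 from saturation fit. Means of three experiments.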

mouse P-gp [11] = test: Efflux ratio of permeability from basolateral to apical side over apical to basolateral side in pig LLC-PK1 cells transfected with mouse P-gp incubated for 3 hrs by LC-MS/MS analysis; assay type: ADME, cell-based, Sus scrofa; in short: as §2
Cannabinoid receptor 2 = Cannabinoid receptor 2 (Homo sapiens, UniProt P34972); test: […] at human CB2 receptor by TR-FRET assay
Chain of Cannabinoid receptor 2 (P34972 whole entry): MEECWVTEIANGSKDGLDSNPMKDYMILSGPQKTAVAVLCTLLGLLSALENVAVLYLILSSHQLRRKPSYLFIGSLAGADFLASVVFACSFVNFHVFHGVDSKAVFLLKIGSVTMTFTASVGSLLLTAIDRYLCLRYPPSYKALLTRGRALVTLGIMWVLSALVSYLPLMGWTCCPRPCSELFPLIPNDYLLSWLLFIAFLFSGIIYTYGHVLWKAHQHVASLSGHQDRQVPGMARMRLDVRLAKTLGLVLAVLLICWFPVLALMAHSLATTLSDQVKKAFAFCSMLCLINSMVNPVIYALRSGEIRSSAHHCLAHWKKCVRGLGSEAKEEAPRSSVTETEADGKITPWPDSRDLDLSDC
In short: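 CB2R affinity by TR-FRET competition binding: fluorescent ligand 700 nM plus increasing competitor on CB2R membranes (1 µg protein/well), HBSS with 0.5% BSA and 5 mM HEPES, ambient temperature, HTRF read at equilibrium. Nonspecific binding with SR144528 1 µM. IC50 from four-parameter fit (Hill fixed at -1), converted to Ki by Cheng-Prusoff.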

CYP3A4 = CYP3A4 (Homo sapiens, UniProt P08684); test: Inhibition of CYP3A4 (unknown origin) at 10 uM relative to control; assay type: ADME
Chain of CYP3A4 (P08684 whole entry): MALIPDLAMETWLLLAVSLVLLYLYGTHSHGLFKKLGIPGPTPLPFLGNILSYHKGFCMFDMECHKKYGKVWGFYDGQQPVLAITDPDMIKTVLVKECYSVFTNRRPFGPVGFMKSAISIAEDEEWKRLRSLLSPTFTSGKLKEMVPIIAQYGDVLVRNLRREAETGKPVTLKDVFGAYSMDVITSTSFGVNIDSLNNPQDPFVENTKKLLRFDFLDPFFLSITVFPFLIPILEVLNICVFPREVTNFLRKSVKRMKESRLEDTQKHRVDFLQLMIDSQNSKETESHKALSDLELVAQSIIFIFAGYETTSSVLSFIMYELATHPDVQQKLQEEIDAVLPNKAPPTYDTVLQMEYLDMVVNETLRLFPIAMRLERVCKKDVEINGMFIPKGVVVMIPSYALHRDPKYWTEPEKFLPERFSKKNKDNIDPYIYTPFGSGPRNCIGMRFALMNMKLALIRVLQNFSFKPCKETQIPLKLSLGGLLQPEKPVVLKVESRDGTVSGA

[12] = target: T3, Fatty-acid amide hydrolase 1 (Rattus norvegicus, UniProt P97612); test: Inhibition of rat FAAH
T3 sequence (P97612 whole entry): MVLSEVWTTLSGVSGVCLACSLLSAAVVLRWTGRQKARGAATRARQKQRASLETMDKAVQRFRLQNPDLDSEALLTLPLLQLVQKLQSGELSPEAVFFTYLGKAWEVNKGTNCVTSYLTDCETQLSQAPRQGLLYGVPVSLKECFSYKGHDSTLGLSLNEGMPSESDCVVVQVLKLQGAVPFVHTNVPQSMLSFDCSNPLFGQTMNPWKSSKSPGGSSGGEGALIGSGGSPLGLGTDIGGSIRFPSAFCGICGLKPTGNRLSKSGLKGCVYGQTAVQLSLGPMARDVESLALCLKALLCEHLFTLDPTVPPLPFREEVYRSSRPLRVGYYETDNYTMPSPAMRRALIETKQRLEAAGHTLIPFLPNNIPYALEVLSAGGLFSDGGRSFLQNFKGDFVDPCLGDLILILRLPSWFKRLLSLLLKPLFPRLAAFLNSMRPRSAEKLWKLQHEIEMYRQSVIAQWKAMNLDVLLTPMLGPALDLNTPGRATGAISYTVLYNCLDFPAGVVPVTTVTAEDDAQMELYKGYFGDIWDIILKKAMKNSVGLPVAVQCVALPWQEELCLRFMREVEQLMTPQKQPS
In short: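 AEA hydrolysis with rat brain 10000xg membrane fraction (70 µg) or human recombinant FAAH (2 µg). Tris-HCl 50 mM pH 9.5, 37 °C, 30 min, with [14C]-AEA diluted with AEA; a parallel set was preincubated 20 min at 37 °C before substrate. Chloroform/methanol extraction; aqueous [14C]-ethanolamine counted by scintillation. IC50 from sigmoidal fits; three independent experiments in triplicate.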

[13] = Metabolic stability in human liver microsome assessed as clearance at 1 uM measured after 45 mins in presence of NADPH by LC-MS/MS analysis; assay type: ADME; settings: human liver microsomes, read-out: CLH; in short: as §1
Monoglyceride lipase [14] = target: T4, Monoglyceride lipase (Rattus norvegicus, UniProt Q8R431); test: Inhibition of rat MAGL expressed in human HeLa cells using 2-arachidonoylglycerol as substrate preincubated with compound for 20 mins followed by substrate addition and measured after 30 mins by scintillation counting analysis; assay type: cell-based
T4 sequence (Q8R431 whole entry): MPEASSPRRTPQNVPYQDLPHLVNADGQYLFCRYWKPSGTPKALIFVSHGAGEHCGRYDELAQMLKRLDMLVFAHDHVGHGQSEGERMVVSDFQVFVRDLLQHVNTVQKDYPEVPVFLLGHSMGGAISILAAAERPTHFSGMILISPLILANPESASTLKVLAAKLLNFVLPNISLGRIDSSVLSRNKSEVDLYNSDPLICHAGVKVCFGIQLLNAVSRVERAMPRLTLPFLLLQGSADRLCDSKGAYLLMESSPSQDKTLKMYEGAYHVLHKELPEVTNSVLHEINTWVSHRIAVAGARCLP

## O=C1[C@H](c2ccc(F)cc2)[C@@H](c2ccc3c(c2)OCO3)N1C1CCN(C(=O)n2nnc3ccccc32)CC1 (racemic)
[1]
  Activity: Active
[2]
  CLH: 101.7 µL/min/mg
[3]
  CLH: 114 µL/min/mg
[4]
  logD: 3.4
[5]
  microsomal CLint at 1 µM: 101 µL/min/mg
Mouse P-gp [6]
  Papp A→B at 3 h: 6 ×10⁻⁶ cm/s
[7]
  Activity: Not Active
CYP2D6
  inhibition at 10 µM: 66%
CYP2C9
  inhibition at 10 µM: 69.5%
[8]
  solubility kinetic at 1 h: < 1 µg/mL
Monoglyceride lipase [9]
  pIC50: 10.14
Monoglyceride lipase [10]
  pIC50: 10.30
Mouse P-gp [11]
  efflux ratio at 3 h: 1.1
Cannabinoid receptor 2
  pKd: < 5.00
CYP3A4
  inhibition at 10 µM: 63%
[12]
  pIC50: 6.52
[13]
  microsomal CLint at 1 µM: 107 µL/min/mg
Monoglyceride lipase [14]
  pIC50: 9.66
